Test results taken from ChEMBL document CHEMBL3232791, “Synthesis and antibacterial evaluation of amino acid-antibiotic conjugates” (2014).

Assays:
Format in all cases: functional
Escherichia coli [1] = test: Antibacterial activity against Escherichia coli DH5alpha assessed as growth inhibition at 75 ug/ml after 16 hrs by spectrophotometric method; settings: DH5[alpha], read-out: GI
Summary of the method: (§1)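 Growth inhibition read as OD600 on 300 µL culture samples, with untreated control cultures taken as maximum growth. Percent inhibition = (OD600 control − OD600 treated) × 100 / OD600 control. Parent antibiotics and their conjugates were run in parallel at three concentrations per compound, in biological duplicate.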

Staphylococcus aureus [2] = test: Antibacterial activity against Staphylococcus aureus RN4220 assessed as growth inhibition at 120 ug/ml after 16 hrs by spectrophotometric analysis; settings: RN4220, 16 h, read-out: GI; summary of the method: as §1
Staphylococcus aureus [3] = test: Antibacterial activity against Staphylococcus aureus RN4220 assessed as growth inhibition at 60 ug/ml after 16 hrs by spectrophotometric analysis; settings: RN4220, 16 h, read-out: GI; summary of the method: as §1
Escherichia coli [4] = test: Antibacterial activity against Escherichia coli DH5alpha assessed as growth inhibition at 40 ug/ml after 16 hrs by spectrophotometric method; settings: DH5[alpha], read-out: GI; summary of the method: as §1
Escherichia coli [5] = test: Antibacterial activity against Escherichia coli DH5alpha assessed as growth inhibition at 50 ug/ml after 16 hrs by spectrophotometric method; settings: DH5[alpha], read-out: GI; summary of the method: as §1
Staphylococcus aureus [6] = test: Antibacterial activity against Staphylococcus aureus RN4220 assessed as growth inhibition at 240 ug/ml after 16 hrs by spectrophotometric analysis; settings: RN4220, 16 h, read-out: GI; summary of the method: as §1
Bacillus subtilis [7] = test: Antibacterial activity against Bacillus subtilis 168 assessed as growth inhibition at 0.1 ug/ml after 16 hrs by spectrophotometric analysis; settings: subsp. subtilis str. 168, 16 h, read-out: GI; summary of the method: as §1
Staphylococcus aureus [8] = test: Antibacterial activity against Staphylococcus aureus RN4220 assessed as growth inhibition at 8 ug/ml after 16 hrs by spectrophotometric analysis; settings: RN4220, 16 h, read-out: GI; summary of the method: as §1
Staphylococcus aureus [9] = test: Antibacterial activity against Staphylococcus aureus RN4220 assessed as growth inhibition at 2 ug/ml after 16 hrs by spectrophotometric analysis; settings: RN4220, 16 h, read-out: GI; summary of the method: as §1
Staphylococcus aureus [10] = test: Antibacterial activity against Staphylococcus aureus RN4220 assessed as growth inhibition at 4 ug/ml after 16 hrs by spectrophotometric analysis; settings: RN4220, 16 h, read-out: GI; summary of the method: as §1
Escherichia coli [11] = test: Antibacterial activity against Escherichia coli DH5alpha assessed as growth inhibition at 0.125 ug/ml after 16 hrs by spectrophotometric method; settings: DH5[alpha], read-out: GI; summary of the method: as §1
Pseudomonas aeruginosa [12] = test: Antibacterial activity against Pseudomonas aeruginosa PAO1 assessed as growth inhibition at 10 ug/ml after 16 hrs by spectrophotometric analysis; settings: PAO1, 16 h, read-out: GI; summary of the method: as §1
Escherichia coli [13] = test: Antibacterial activity against Escherichia coli DH5alpha assessed as growth inhibition at 0.0635 ug/ml after 16 hrs by spectrophotometric method; settings: DH5[alpha], read-out: GI; summary of the method: as §1
Bacillus subtilis [14] = test: Antibacterial activity against Bacillus subtilis 168 assessed as growth inhibition at 0.2 ug/ml after 16 hrs by spectrophotometric analysis; settings: subsp. subtilis str. 168, 16 h, read-out: GI; summary of the method: as §1
Pseudomonas aeruginosa [15] = test: Antibacterial activity against Pseudomonas aeruginosa PAO1 assessed as growth inhibition at 40 ug/ml after 16 hrs by spectrophotometric analysis; settings: PAO1, 16 h, read-out: GI; summary of the method: as §1
Bacillus subtilis [16] = test: Antibacterial activity against Bacillus subtilis 168 assessed as growth inhibition at 0.4 ug/ml after 16 hrs by spectrophotometric analysis; settings: subsp. subtilis str. 168, 16 h, read-out: GI; summary of the method: as §1
Pseudomonas aeruginosa [17] = test: Antibacterial activity against Pseudomonas aeruginosa PAO1 assessed as growth inhibition at 20 ug/ml after 16 hrs by spectrophotometric analysis; settings: PAO1, 16 h, read-out: GI; summary of the method: as §1
Escherichia coli [18] = test: Antibacterial activity against Escherichia coli DH5alpha assessed as growth inhibition at 0.5 ug/ml after 16 hrs by spectrophotometric method; settings: DH5[alpha], read-out: GI; summary of the method: as §1

| Structure (SMILES) | inhibition of growth at 75 µg/mL (Escherichia coli [1]) | inhibition of growth at 120 µg/mL (Staphylococcus aureus [2]) | inhibition of growth at 60 µg/mL (Staphylococcus aureus [3]) | inhibition of growth at 40 µg/mL (Escherichia coli [4]) | inhibition of growth at 50 µg/mL (Escherichia coli [5]) | inhibition of growth at 240 µg/mL (Staphylococcus aureus [6]) | inhibition of growth at 0.1 µg/mL (Bacillus subtilis [7]) | inhibition of growth at 8 µg/mL (Staphylococcus aureus [8]) | inhibition of growth at 2 µg/mL (Staphylococcus aureus [9]) | inhibition of growth at 4 µg/mL (Staphylococcus aureus [10]) | inhibition of growth at 0.125 µg/mL (Escherichia coli [11]) | inhibition of growth at 10 µg/mL (Pseudomonas aeruginosa [12]) | inhibition of growth at 0.0635 µg/mL (Escherichia coli [13]) | inhibition of growth at 0.2 µg/mL (Bacillus subtilis [14]) | inhibition of growth at 40 µg/mL (Pseudomonas aeruginosa [15]) | inhibition of growth at 0.4 µg/mL (Bacillus subtilis [16]) | inhibition of growth at 20 µg/mL (Pseudomonas aeruginosa [17]) | inhibition of growth at 0.5 µg/mL (Escherichia coli [18]) |
| --- | --- | --- | --- | --- | --- | --- | --- | --- | --- | --- | --- | --- | --- | --- | --- | --- | --- | --- |
| O=C(C[C@H](NC(=O)OCc1ccccc1)C(=O)Nc1ccc(S(=O)(=O)Nc2ncccn2)cc1)OCc1ccccc1 | 4.72% | -2.44% | -17.6% | 4.72% | 3.75% | 3.48% |  |  |  |  |  |  |  |  |  |  |  |  |
| O=C(NCC(=O)N1CCN(c2cc3c(cc2F)c(=O)c(C(=O)O)cn3C2CC2)CC1)OCc1ccccc1 |  |  |  |  |  |  | 18.5% | 70.8% | 45.7% | 50.3% | -2.17% | -14% | 1.86% | 16.2% | 45% | 94.2% | -1.56% | 2.25% |
| C[C@H](NC(=O)OCc1ccccc1)C(=O)N1CCN(c2cc3c(cc2F)c(=O)c(C(=O)O)cn3C2CC2)CC1 |  |  |  |  |  |  | 12.6% | 55.8% | 23.2% | 46.1% | -2.93% | -13.3% | -0.72% | 42.3% | 58.2% | 91.9% | -2.13% | -1.86% |
| O=C(NCCCC[C@H](NC(=O)OCc1ccccc1)C(=O)N1CCN(c2cc3c(cc2F)c(=O)c(C(=O)O)cn3C2CC2)CC1)OCc1ccccc1 |  |  |  |  |  |  | 9.59% | 62.9% | 39.3% | 51.6% | 4.12% | 87.1% | -0.2% | 12.7% | 84.2% | 40.4% | 89.7% | 38.9% |
| C[C@H](NC(=O)OCc1ccccc1)C(=O)Nc1ccc(S(=O)(=O)Nc2ncccn2)cc1 | -0.65% | -9.38% | -9.96% | 2.13% | -0.61% | 1.07% |  |  |  |  |  |  |  |  |  |  |  |  |
| O=C(O)c1cn(C2CC2)c2cc(N3CCNCC3)c(F)cc2c1=O [CIPROFLOXACIN] |  |  |  |  |  |  | 30.4% | 75.3% | 48.4% | 63.9% | 52.3% | 91.8% | 32.5% |  | 89.8% | 94.3% | 91% | 77% |
| Nc1ccc(S(=O)(=O)Nc2ncccn2)cc1 [SULFADIAZINE] | 6.44% | 2.17% | -6.47% | 2.66% | 8.11% | 18.1% |  |  |  |  |  |  |  |  |  |  |  |  |
| O=C(N[C@@H](Cc1ccccc1)C(=O)Nc1ccc(S(=O)(=O)Nc2ncccn2)cc1)OCc1ccccc1 | 3.46% | 18.2% | -8.23% | 0.39% | 0.05% | 29.1% |  |  |  |  |  |  |  |  |  |  |  |  |
